Experimental data from different studies.
Lines come from different studies, so protocols differ.
Target: Broad substrate specificity ATP-binding cassette transporter ABCG2 (ABCG2, Homo sapiens, UniProt Q9UNQ0)
Residues used in one study (Q9UNQ0 1-655): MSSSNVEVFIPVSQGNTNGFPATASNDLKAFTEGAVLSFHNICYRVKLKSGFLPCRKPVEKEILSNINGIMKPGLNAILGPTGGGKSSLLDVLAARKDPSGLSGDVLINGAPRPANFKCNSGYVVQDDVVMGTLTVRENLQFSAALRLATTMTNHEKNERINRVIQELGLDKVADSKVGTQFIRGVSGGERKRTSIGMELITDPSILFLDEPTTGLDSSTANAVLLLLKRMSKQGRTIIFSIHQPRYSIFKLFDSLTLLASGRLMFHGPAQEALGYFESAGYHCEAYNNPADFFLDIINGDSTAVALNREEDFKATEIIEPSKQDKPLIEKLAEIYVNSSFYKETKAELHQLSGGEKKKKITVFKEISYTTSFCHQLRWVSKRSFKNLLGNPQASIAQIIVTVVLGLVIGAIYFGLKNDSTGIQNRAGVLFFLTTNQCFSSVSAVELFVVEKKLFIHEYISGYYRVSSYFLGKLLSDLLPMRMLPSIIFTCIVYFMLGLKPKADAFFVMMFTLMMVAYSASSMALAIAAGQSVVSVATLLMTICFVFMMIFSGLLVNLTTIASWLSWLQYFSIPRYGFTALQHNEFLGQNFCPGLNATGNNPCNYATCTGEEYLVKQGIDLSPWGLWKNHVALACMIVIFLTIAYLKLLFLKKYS

Structure (SMILES)	assay	test system	conditions	endpoint	result
C=C[C@@H]1C[C@]1(NC(=O)[C@@H]1C[C@@H]2CN1C(=O)[C@H](C(C)(C)C)NC(=O)O[C@@H]1C[C@H]1CCCCCc1nc3ccc(OC)cc3nc1O2)C(=O)NS(=O)(=O)C1CC1	transporter uptake, inhibitor	–	cell membranes	Ki	4 µM
C[C@@H](C(=O)N1Cc2c(-c3ccc(C(=O)N4CCCc5ccccc54)cc3)cnn2C[C@@H]1C)c1ccccc1	–	dog, MDCK-MDR1	–	Papp B→A	13.3 ×10⁻⁶ cm/s
N#C/C(=C/c1cc(Cl)cc(Cl)c1)c1cccnc1	ligand displacement	–	10 µM	inhibition	~55%
CN(C(=O)n1cnc(-c2ccc[n+]([O-])c2)c1)C1CCCCC1	transporter uptake, inhibitor	MDCK-II	10 µg/mL	inhibition	13%
CC(C)[C@H]1Cn2ncc(-c3ccc(C(=O)N4CCCc5ccccc54)cc3)c2CN1C(=O)Cc1ccccc1	–	dog, MDCK-MDR1	–	Papp B→A	11.9 ×10⁻⁶ cm/s
C/C(O)=C(\C#N)C(=O)Nc1ccc(C(F)(F)F)cc1	–	Caco-2	1 µM, 2 h, pH 7.4	Papp A→B	5.51 ×10⁻⁶ cm/s
O=C(O)CSc1nnc(Br)n1-c1ccc(C2CC2)c2ccccc12	transporter uptake, inhibitor	Caco-2	3 µM, 2 h	inhibition	18%
CN(CCC(=O)O)C(=O)c1ccc2c(c1)CC[C@@H]1[C@@H]2CC[C@]2(C)C(c3cncc(F)c3)=CC[C@@H]12	transporter uptake, inhibitor	–	–	IC50	7.6 µM
O=c1cc(-c2ccccc2)oc2cc(O)cc(O)c12	transporter uptake, inhibitor	Caco-2	100 µM, 2 h	inhibition	92%
CC(=O)c1cc(C(=O)N[C@@H](C)Cn2ccc(-c3ccc(C#N)c(Cl)c3)n2)[nH]n1	transporter uptake, inhibitor	–	cell membranes	Ki	0.56 µM
